Measurements: ChEMBL document CHEMBL3132837, “VUT-MK142 : a new cardiomyogenic small molecule promoting the differentiation of pre-cardiac mesoderm into cardiomyocytes” (2013)
Calls of active or inactive are those of the source. No cut-off for these calls is given here.

Columns and labels:
[1] = test system: P19; assay: Cardiomyogenic activity in mouse P19 cells assessed as upregulation of ANF gene expression at 1 uM after 7 days by luciferase reporter assay relative to control; type: functional, cell-based
Procedure, shortened: (§1)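 P19 and C2C12 cells transiently transfected with rat ANF promoter firefly luciferase plasmid plus pRL-SV40 Renilla control one day before treatment. P19: 7 days in induction medium (MEM-alpha, 5% FBS). C2C12: 7 days in differentiation medium (2% horse serum), compound added at the switch. Compound 1 μM, DMSO 0.005% in all wells, media refreshed twice. Dual-luciferase read-out, Renilla-normalised, expressed relative to DMSO control; n=3–10 independent preparations; 10 nM retinoic acid in P19 as positive control.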

[2] = test system: C2C12; assay: Cardiomyogenic activity in mouse C2C12 cells assessed as upregulation of ANF gene expression at 1 uM after 7 days by luciferase reporter assay relative to control; type: functional, cell-based; procedure, shortened: as §1
[3] = test system: P19; assay: Cardiomyogenic activity in mouse P19 cells assessed as upregulation of Nkx2.5 gene expression at 1 uM after 7 days by luciferase reporter assay relative to control; type: functional
Procedure, shortened: (§2)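 Nkx2.5 promoter firefly luciferase plasmid (pGL3b backbone) co-transfected with Renilla control one day before treatment. P19 cells treated in MEM-alpha/5% FBS induction medium; C2C12 cells treated in 2% horse serum differentiation medium. Compound 1 μM or 0.005% DMSO for 7 days, media refreshed twice. Dual-luciferase activity expressed as fold over DMSO control; paired two-tailed t-test on raw data.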

[4] = test system: C2C12; assay: Cardiomyogenic activity in mouse C2C12 cells assessed as upregulation of Nkx2.5 gene expression at 1 uM after 7 days by luciferase reporter assay relative to control; type: functional; procedure, shortened: as §2
[5] = species on record: Mus musculus; assay: Cardiomyogenesis in mouse cardiovascular progenitor cells assessed as formation of cardiac bodies at 1 uM compound treated on day 0 to day 5 of myocardial differentiation commitment by phase contrast microscopy relative to control; type: functional; conditions: Heart
Procedure, shortened: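 A5 CVPCs from newborn mouse hearts, grown in M15 on inactivated SNL76/7 feeders, aggregated into cardiac bodies in hanging drops (900 ± 50 cells per drop, 4.5 days), then plated on gelatine. Compound 1 μM or 0.005% DMSO present days 0–5. Beating CBs scored by microscopy for at least 20 days, 80 CBs per experiment, normalised daily to DMSO control.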

[6] = Cardiomyogenesis in mouse cardiovascular progenitor cells assessed as upregulation of brachyury gene expression at 1 uM by RT-PCR analysis; type: functional
[7] = species on record: Mus musculus; assay: Cardiomyogenesis in mouse cardiovascular progenitor cells assessed as formation of cardiac bodies at 1 uM compound by phase contrast microscopy relative to control; conditions: Heart
[8] = Cardiomyogenesis in mouse cardiovascular progenitor cells assessed as upregulation of Mesp1 gene expression at 1 uM by RT-PCR analysis; type: functional
[9] = Cardiomyogenesis in mouse cardiovascular progenitor cells assessed as upregulation of tropomyosin gene expression at 1 uM by RT-PCR analysis; type: functional
[10] = Cardiomyogenesis in mouse cardiovascular progenitor cells assessed as upregulation of Eomes gene expression at 1 uM by RT-PCR analysis; type: functional
[11] = Cardiomyogenesis in mouse cardiovascular progenitor cells assessed as upregulation of Gata4 gene expression at 1 uM by RT-PCR analysis; type: functional
[12] = species on record: Mus musculus; assay: Cardiomyogenesis in mouse cardiovascular progenitor cells assessed as formation of cardiac bodies with beating at 1 uM compound treated on day 5 to day 13 of myocardial differentiation commitment measured on day 11 to 13 by phase contrast microscopy relative to control; type: functional; conditions: Heart
[13] = Cardiomyogenesis in mouse cardiovascular progenitor cells assessed as upregulation of Mef2C gene expression at 1 uM by RT-PCR analysis; type: functional
[14] = Cardiomyogenesis in mouse cardiovascular progenitor cells assessed as upregulation of Nkx2.5 gene expression at 1 uM by RT-PCR analysis; type: functional

**Q.** For `OCCNc1cccc(Nc2ccc(Oc3ccccc3)cc2)n1`, which Activity [1] is on record?
**A.** inactive

**Q.** What about the Activity [2] of the same compound?
**A.** inactive

**Q.** Which Activity [1] does the source give for `COc1ccc(Nc2cc(NCCO)ncn2)cc1` here?
**A.** Active

**Q.** What about the Activity [2] of the same compound?
**A.** Active

**Q.** Which “fold change (FC)” value [3] does the source give for `COc1ccc(Nc2nccc(NCCO)n2)cc1` [CARDIOGENOL C] here?
**A.** 1.6

**Q.** What about the Activity [1] of the same compound?
**A.** Active

**Q.** And the “fold change (FC)” value [4]?
**A.** 1.4

**Q.** And the Activity [2]?
**A.** Active

**Q.** Which Activity [5] does the source give for `COc1ccc(Nc2cc(NC3CCCCC3)ncn2)cc1` here?
**A.** inactive

**Q.** What about the Activity [6] of the same compound?
**A.** Active

**Q.** And the “fold change (FC)” value [3]?
**A.** 3.1

**Q.** And the Activity [7]?
**A.** Active

**Q.** And the Activity [1]?
**A.** Active

**Q.** And the Activity [8]?
**A.** inactive

**Q.** What about the Activity [9] of the same compound?
**A.** inactive

**Q.** And the Activity [10]?
**A.** inactive

**Q.** What about the Activity [11] of the same compound?
**A.** inactive

**Q.** What about the “fold change (FC)” value [4] of the same compound?
**A.** 2.2

**Q.** What about the Activity [12] of the same compound?
**A.** Active

**Q.** And the Activity [13]?
**A.** Active

**Q.** What about the Activity [14] of the same compound?
**A.** Active

**Q.** What about the Activity [2] of the same compound?
**A.** Active

**Q.** Which results are given for `COc1ccc(Nc2cccc(NCCO)n2)cc1`?
**A.** Activity [1]: Active; Activity [2]: Active

**Q.** Which Activity [5] does the source give for `CNc1cc(Nc2ccc(OC)cc2)ncn1` here?
**A.** inactive

**Q.** What about the Activity [7] of the same compound?
**A.** inactive

**Q.** What about the Activity [1] of the same compound?
**A.** inactive

**Q.** And the Activity [2]?
**A.** inactive

**Q.** For `CCNc1cc(Nc2ccc(OC)cc2)ncn1`, which Activity [2] is on record?
**A.** Active
